Most compounds without a hit are left out; they make up all but 3.5% or so of the library.
MrgX1 antag = blocks BAM8-22 activation of human MrgX1 receptor | Q96LB2 | MRGX1-HEK293 calcium flux, Fluo-4, BAM8-22 antagonism; hits give low values | B-score at 10 µM | 1.3% of 310,000 active;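 active means calcium-response B-score plate-corrected more than 3 library SD below zero, starting fluorescence within 5 deviations, no agonist response on first addition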;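 further: peak minus trough fluorescence over baseline after final BAM8-22 challenge near maximal dose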
Target sequence (Q96LB2 whole entry, looked up): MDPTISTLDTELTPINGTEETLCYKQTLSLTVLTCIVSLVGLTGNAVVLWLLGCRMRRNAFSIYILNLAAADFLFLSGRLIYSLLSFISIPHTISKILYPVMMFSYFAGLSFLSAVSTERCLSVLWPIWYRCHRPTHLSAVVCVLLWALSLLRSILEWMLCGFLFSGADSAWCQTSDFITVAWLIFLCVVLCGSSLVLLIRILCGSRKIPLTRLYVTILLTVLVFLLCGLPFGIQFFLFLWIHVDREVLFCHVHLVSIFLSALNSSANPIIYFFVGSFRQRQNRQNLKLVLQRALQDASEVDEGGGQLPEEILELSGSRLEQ
RGS4 pot = RGS4 potentiation or activation. HEK293 M3R/inducible RGS4, carbachol calcium flux Fluo4; hits give low values. B-score at 10 µM. 0.92% of 310,000 active;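 active means B-score of the integrated calcium signal more than 4 SD below the library mean, with starting fluorescence not abnormally high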;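 further: negative B-score means reduced calcium response which marks RGS4 activation or potentiation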
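Reagent: ECmax carbachol challenge; Test system: M3R-expressing HEK293 line, RGS4 induced by doxycycline; Schedule: overnight RGS4 induction, 30 min dye load 37 °C, 20 min compound RT; Detection: calcium dye Fluo4 fluorescence; Read-out: Agonist-evoked peak-minus-minimum fluorescence over baseline, integrated ratio, B score.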
MrgX1 agonist = agonists of human MrgX1 receptor | 0.44% of 310,000 active | Q96LB2 | MrgX1-HEK293 cells, Fluo-4 calcium fluorescence, agonist mode; hits give high values | AID 588627 | B-score at 10 µM;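 active means calcium response B-score plate-corrected fluorescence ratio at least 3 library SD, with starting fluorescence B-score inside 5 SD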
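Material: HEK293 cells stably expressing human MrgX1 receptor | Quantity: 15,000 cells per well | Times: Cells plated overnight, dye loaded 0.5 h 37 °C, 0.5 h room temperature | Measured by: Kinetic Fluo-4 NW fluorescence of intracellular calcium | Control set: Positive and negative controls per plate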
MrgX1 allo act = human MrgX1 positive allosteric modulation, primary screen; B-score at 10 µM; MrgX1-HEK293, Fluo-4 calcium flux, FDSS; hits give high values; 0.63% of 310,000 active;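 active means plate-corrected calcium response at least 3 library SD above typical, normal starting fluorescence, not activating the receptor alone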;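 further: compound read alongside a low EC10 to EC30 dose of BAM8-22 agonist; peak minus trough fluorescence over baseline measured at the second addition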
RGS4 inh = human RGS4 inhibition | B-score at 10 µM | HEK293 M3R/RGS4 inducible, Fluo-4 calcium flux; hits give high values; triggered by carbachol at its EC20 | 0.45% of 310,000 active | P49798 | AID 463165;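 active means B-score, a plate-corrected calcium signal, over three deviations above library mean, with baseline fluorescence within five deviations of library mean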;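 further: RGS4 expression induced by doxycycline in cells with stable M3 receptor; B-score is computed from the integrated fluorescence ratio over baseline after carbachol; higher B-score means a larger calcium signal and so more RGS4 inhibition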
Target sequence (P49798 whole entry, looked up): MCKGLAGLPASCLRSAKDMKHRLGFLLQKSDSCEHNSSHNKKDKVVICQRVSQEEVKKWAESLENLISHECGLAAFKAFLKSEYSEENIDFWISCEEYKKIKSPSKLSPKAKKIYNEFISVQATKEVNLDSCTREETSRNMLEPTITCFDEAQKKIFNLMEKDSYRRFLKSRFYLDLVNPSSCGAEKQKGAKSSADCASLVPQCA
* marks the source's active call; other numbers are inactive results; i = inactive; . = no result shown.

SMILES	MrgX1 antag	RGS4 pot	MrgX1 agonist	MrgX1 allo act	RGS4 inh
CCCCOc1ccc(CSC2=NCCN2)cc1[N+](=O)[O-]	i	i	28*	i	i
COc1ccc([N+](=O)[O-])cc1NC(=O)CSc1nc(C)c(C)c(C)n1	-4.5*	i	i	i	i
O=C(Nc1ccc(Oc2ccc(NC(=O)C3CCCO3)cc2)cc1)C1CCCO1 (stereo not given)	i	i	i	i	i
Cc1cc(C)c(O)c(-c2cc(C(=O)Nc3c(C)n(C)n(-c4ccccc4)c3=O)[nH]n2)c1	i	i	i	i	i
CCOc1ccc(/C=C2/SC(=O)NC2=S)cc1	i	i	32*	i	i
CN(C)c1ccc(N=C/C=C2\N(C)c3ccccc3C2(C)C)cc1	i	i	i	7.2*	i
COc1ccc2cc(/C=C/C(=O)c3ccco3)c(Cl)nc2c1	i	i	i	i	i
Cc1cc(/C=N/n2cnnc2)c(C)n1-c1ccc(OCc2ccc(Cl)cc2Cl)cc1	i	-8.3*	i	i	i
Cc1cc(OCc2cc(C(=O)NC(C)c3c(C)nn(C)c3C)no2)cc(C)c1Cl (stereo not given)	i	i	i	i	i
CC(C)(C)c1ccc(-c2nc(C=O)c3ccccn23)cc1	i	i	i	i	i
O=C(O)Cn1cc(/C=C/[N+](=O)[O-])c2ccccc21	i	i	i	i	i
CC(/C=N/NC(=O)CCn1nnc2ccccc21)=C\c1ccccc1	-7.7*	i	i	i	i
C/C(=N\NC(=O)c1cccnc1)c1cc2ccccc2o1	-7.6*	i	i	i	i
Cc1cccc(C(C(=O)NC2CCCCC2)N(C(=O)c2csnn2)C2CC2)c1 (stereo not given)	i	i	i	i	i
Nc1ncnc(N2CCc3ccccc32)c1[N+](=O)[O-]	i	i	i	i	i
COc1ccc(C(=O)c2sc3nc(-c4ccccc4)ccc3c2N)cc1	i	i	i	11*	i
CCCCn1c(N)c(N(CC(C)C)C(=O)CCCc2nc3ccccc3c(=O)[nH]2)c(=O)[nH]c1=O	i	i	i	i	i
Fc1ccc(CNc2nc(-c3cccnc3)nc3ccccc23)cc1	i	-7.1*	35*	i	i
CC1(C)CCCN(C(=O)N2c3ccccc3Sc3ccccc32)C1	i	-9.2*	i	i	i
C/C(=N\NC(=O)C1CCCC1)c1ccc(Cl)cc1Cl	i	i	i	i	i
C=C1C(=O)O[C@H]2[C@H]1[C@@H](O)CC(=C)[C@@H]1CC(=O)[C@@H](C)[C@H]21	i	i	i	i	6.7*
Cc1ccc(-c2nc(CN(C)Cc3cccc4cnccc34)c(C)o2)s1	i	i	28*	i	i
COc1ccc(NC(=O)c2cc(-c3cc(Cl)ccc3O)n[nH]2)c(OC)c1	i	i	i	i	i
CCOC(=O)c1cccc(S(=O)(=O)N2CCCC2)c1	i	i	i	i	i
N=C1/C(=C\c2ccc(SCc3ccccc3)o2)C(=O)N=C2SC=NN12	i	i	i	8.7*	i
SMILES	MrgX1 antag	RGS4 pot	MrgX1 agonist	MrgX1 allo act	RGS4 inh
CCCN(C(=O)c1ccco1)c1nnc(-c2cccc(C)c2)s1	i	i	i	i	i
O=C(CSc1nnc(CNc2ccc(F)cc2)n1Cc1ccccc1)NCc1ccccc1	-6.4*	i	i	i	i
CCn1cc(C(=O)NCCCN2CCCC(C)C2)c(=O)c2cc(S(=O)(=O)N3CCc4ccccc4C3)ccc21 (stereo not given)	i	-7.2*	i	i	i
Cc1cc(C(C2C(=O)CC(C)(C)CC2=O)C2C(=O)CC(C)(C)CC2=O)cc(C)c1OC(F)F	i	i	63*	i	i
N#Cc1nccnc1S(=O)(=O)c1cccs1	i	-7.8*	i	i	i
CCOc1ccc(S(=O)(=O)Nc2ccc(C(=O)NCC3(N4CCCCC4)CCCCC3)cc2)cc1	-9.8*	i	i	i	i
CCCCn1nc(C(=O)Oc2ccc3c(C)cc(=O)oc3c2)c2ccccc2c1=O	-6.6*	i	i	i	i
O=C1NCC(c2ccccc2)C1C(=O)N/N=C\c1ccc(-c2ccc(Cl)c(Cl)c2)o1 (stereo not given)	i	i	i	i	9*
CC1CCC(NC(=O)C2CC(=O)N(c3ccc(Cl)cc3)C2)CC1 (stereo not given)	i	i	i	i	i
CCOc1cc(NC(=S)NCC2CCCO2)c(OCC)cc1NC(=O)CC(C)C (stereo not given)	i	i	i	i	i
O=C(CCCc1ccccc1)NCc1ccc(F)cc1	i	i	i	i	i
COc1ccccc1/C=C(/C(=O)OCC(=O)NCc1ccccc1)c1ccccc1	-5.5*	i	i	i	i
CCCCN(CC)CCCNC(=O)c1cc2c(=O)n(C)c3ccccc3c2n1C	-5.5*	i	i	i	i
CCCCc1cc(=O)oc2cc(O)cc(O)c12	i	i	33*	i	i
CN(CC(=O)Nc1cccc(F)c1)C(=O)c1ccc(N2CCOCC2)c([N+](=O)[O-])c1	i	i	i	i	i
CCOc1cc(N2CCOCC2)c(OCC)cc1NS(=O)(=O)c1cc(NC(C)=O)ccc1OC	i	i	i	i	i
CN1C2CCC1/C(=C\c1ccccc1)C(=O)/C2=C\c1ccccc1	i	i	i	12*	i
Cc1ccc(-c2cn3nc(-c4ccccc4)c(-c4ccccc4)nc3n2)cc1	i	-7*	i	i	i
O=C1CCCCN1CCCC(=O)N1CCCC(Nc2ccc(F)c(F)c2)C1 (stereo not given)	i	i	i	i	i
